The values below come from ChEMBL document CHEMBL1121717, “Tetrahydro-2-benzoxepins: a novel family of hypotensives” (1981).

Assay [1] has as its system Felis catus. The experiment in a line: Effect of compound on sympathetic nerve activity was measured in baroreceptor denervated cats at time 20min, after iv administration of 1.0 mg/kg. The assay is classed as functional. In short, it runs like this: (§1)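 Cats of either sex anesthetized i.p. with sodium diallylbarbituric acid (60 mg/kg) plus urethane (240 mg/kg), placed in stereotaxic frame, tracheal tube inserted; femoral artery cannulated for arterial pressure, femoral vein for drug. Sympathetic activity recorded from preganglionic splanchnic nerve. 1.0 mg/kg iv; n = 6 treated, n = 8 vehicle; MAP, HR and % SNA (0 min = 100) read at 0–60 min; mean ± error.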

Assay [2] deals with Felis catus. Put plainly: Effect of compound on blood pressure was measured in baroreceptor denervated cats at time 10min, after iv administration of 1.0 mg/kg. The assay is classed as functional. The procedure, abridged: as §1
Assay [3] deals with Felis catus. The experiment in a line: Effect of compound on sympathetic nerve activity was measured in baroreceptor denervated cats at time 5min, after iv administration of 1.0 mg/kg. The assay is classed as functional. In short, it runs like this:
as §1

In assay [4] the test system is Felis catus. The experiment in a line: Effect of compound on blood pressure was measured in baroreceptor denervated cats at time 40min, after iv administration of 1.0 mg/kg. In kind it is functional. The procedure, abridged: as §1
The test system of assay [5] is Felis catus. Put plainly: Effect of compound on heart rate was measured in baroreceptor denervated cats at time 40min, after iv administration of 1.0 mg/kg. The assay is classed as functional. In short, it runs like this:
as §1

Assay [6] relates to Felis catus. Put plainly: Effect of compound on heart rate was measured in baroreceptor denervated cats at time 60min, after iv administration of 1.0 mg/kg. In kind it is functional. In short, it runs like this:
as §1

Assay [7] concerns Felis catus. Put plainly: Effect of compound on blood pressure was measured in baroreceptor denervated cats at time 20min, after iv administration of 1.0 mg/kg. In kind it is functional. The procedure, abridged: as §1
For assay [8], the system named is Rattus norvegicus. Put plainly: Oral hypotensive activity of compound was tested in conscious rats after oral administration at 50 mg/Kg dose; -49/-52. The assay is classed as functional, organism-based.
The test system of assay [9] is Felis catus. Put plainly: Effect of compound on blood pressure was measured in baroreceptor denervated cats at time 0 min, after iv administration of 1.0 mg/kg. The assay is classed as functional. The procedure, abridged:
as §1

For assay [10], the system named is Felis catus. Put plainly: Effect of compound on heart rate was measured in baroreceptor denervated cats at time 20min, after iv administration of 1.0 mg/kg. In kind it is functional. The procedure, abridged: as §1
Assay [11] relates to Felis catus. The experiment in a line: Effect of compound on sympathetic nerve activity was measured in baroreceptor denervated cats at time 60min, after iv administration of 1.0 mg/kg. In kind it is functional. In short, it runs like this: as §1
The test system of assay [12] is Rattus norvegicus. Put plainly: Oral hypotensive activity of compound was tested in conscious rats after oral administration at 5 mg/Kg dose; -24/-9. In kind it is functional, organism-based.
Assay [13] has as its system Felis catus. Put plainly: Effect of compound on blood pressure was measured in baroreceptor denervated cats at time 5min, after iv administration of 1.0 mg/kg. The assay is classed as functional. In short, it runs like this: as §1
The test system of assay [14] is Felis catus. The experiment in a line: Effect of compound on heart rate was measured in baroreceptor denervated cats at time 0min, after iv administration of 1.0 mg/kg. The assay is classed as functional. In short, it runs like this:
as §1

The subject of assay [15] is Felis catus. Put plainly: Effect of compound on sympathetic nerve activity was measured in baroreceptor denervated cats at time 40min, after iv administration of 1.0 mg/kg. The assay is classed as functional. In short, it runs like this: as §1
The test system of assay [16] is Felis catus. The experiment in a line: Effect of compound on blood pressure was measured in baroreceptor denervated cats at time 60min, after iv administration of 1.0 mg/kg. In kind it is functional. The procedure, abridged: as §1
Assay [17] relates to Felis catus. Put plainly: Effect of compound on heart rate was measured in baroreceptor denervated cats at time 5min, after iv administration of 1.0 mg/kg. The assay is classed as functional. The procedure, abridged: as §1
In assay [18] the test system is Felis catus. Put plainly: Effect of compound on sympathetic nerve activity was measured in baroreceptor denervated cats at time 0min, after iv administration of 1.0 mg/kg. The assay is classed as functional. The procedure, abridged: as §1
For assay [19], the system named is Felis catus. Put plainly: Effect of compound on heart rate was measured in baroreceptor denervated cats at time 10min, after iv administration of 1.0 mg/kg. The assay is classed as functional. In short, it runs like this: as §1
The test system of assay [20] is Felis catus. The experiment in a line: Effect of compound on sympathetic nerve activity was measured in baroreceptor denervated cats at time 10min, after iv administration of 1.0 mg/kg. The assay is classed as functional. The procedure, abridged:
as §1

Active and inactive are the calls of the source. No cut-off for these calls is given here.

Turning to `COc1cc2c(cc1OC)C(CCN1CCN(c3ccc(F)cc3)CC1)OCCC2.Cl` (stereo not given), the SNA with Felis catus [1] is given as 86%; in the assay on Felis catus [3], 72%; in the assay with Felis catus [11], 96%; with Felis catus [15], 88%; in the assay with Felis catus [18], 100%; with Felis catus [20], 76%. In addition, the MAP with Felis catus [2] is recorded as 85; in the assay with Felis catus [4], 107; in the assay with Felis catus [7] it was 95; in the assay on Felis catus [9], 131; in the assay with Felis catus [13], 75; in the assay on Felis catus [16], 109. In addition, the HR turned out to be 231 in the assay on Felis catus [5]; 232 in the assay with Felis catus [6]; 230 in the assay with Felis catus [10]; 229 in the assay with Felis catus [14]; 229 in the assay on Felis catus [17]; 230 in the assay on Felis catus [19]. Besides, the Delta blood pressure entry in the assay on Rattus norvegicus [8] and in the assay on Rattus norvegicus [12] was “Active” in each case.
